Measurements from ChEMBL document CHEMBL4513216, “Probing the Open Global Health Chemical Diversity Library for Multistage-Active Starting Points for Next-Generation Antimalarials” (ACS Infect Dis, 2020).

Assay: Toxicity liver stage against HepG2, at 10uM
Type: cell-based
Parameters: test concentration 10 uM, cell line HepG2-A16-CD81EGFP
Conditions: human, HepG2-A16-CD81EGFP cells; read-out: INHIBITION
In short: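 Uninfected HepG2-A16-CD81EGFP cells, 3 × 10^3 per well, 1536-well, plated on prespotted compound at 10 μM final, parasite-free screening media added to match infected plates; puromycin 10 μM positive, DMSO 0.5% negative; run in parallel with 48 h PbLuc assay at 37 °C, 5% CO2; viability by CellTiter-Glo luminescence, normalized to controls.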

Row | SMILES | cytotoxicity at 10 µM
1 | Cc1cc(=O)n2nc(Oc3ccc(C#N)cc3Cl)sc2n1 | 1.15%
2 | CN(C)[C@H]1C[C@@H](Cc2cc(CO)on2)C1(C)C | 0.994%
3 | COCCN1C(=O)CO[C@H]2CN(Cc3ccccc3OC)C[C@H]21 | -1.52%
4 | O=C1NC[C@H]2CN(Cc3ccccn3)CCN12 | -2.4%
5 | CNC(=O)c1csc(-c2cccnc2)n1 | 3.19%
6 | CC(C)(O)CN1CCC(=O)N(Cc2ccco2)Cc2cc(F)ccc21 | -3.66%
7 | COCCn1ccc2cc(C(=O)NC3CCOC(C)(C)C3)ccc21 (configuration not stated) | -0.508%
8 | O=C(COc1coc(CN2CCCCC2)cc1=O)Nc1cccc(Cl)c1 | -1.89%
9 | Cc1ccc(NC(=O)NCCn2cnc(C)c(C)c2=O)cc1F | 3.22%
10 | COC(=O)c1ccc(S(=O)(=O)NCC(C)(O)c2cccs2)cc1 (configuration not stated) | -6.87%
11 | CCOC(=O)N1CCC(Oc2ccc(C(F)(F)F)cn2)CC1 | 7.5%
12 | O=C(COc1ccccc1F)NCCC(O)c1ccoc1 (configuration not stated) | -13.4%
13 | COCCN(C)C(=O)c1ccc2onc(-c3coc(C)n3)c2c1 | -144%
14 | CCOc1ncnc2c1CCN(S(=O)(=O)C1CC1)CC2 | 3.42%
15 | N#Cc1cccc(C(=O)N2CCn3c(Cn4cncn4)cnc3C2)c1 | 7.42%
16 | Cc1cnc2n(c1=O)CC(C(=O)Nc1ccccc1Cl)CS2 (configuration not stated) | -10.7%
17 | CCCNC(=O)c1cc2c(nc1O)CCC(C)C2 (configuration not stated) | 0.717%
18 | Cc1nn(C)c2c(N(C)Cc3cccs3)nc(C3CC3)nc12 | -126%
19 | Cc1cccc2c1cnn2CCCNC(=O)c1cnn(C)c1 | 6.75%
20 | Cc1cc(N2CCC(O)(CN(C)C(=O)CCCN)C2)c2cnccc2n1 (configuration not stated) | -8.65%
21 | CC1(c2ncc(CN3CCN(c4ccccn4)CC3)cn2)CCCCO1 (configuration not stated) | 2.68%
22 | COCC(=O)N1CCCC1c1nc(C)c2c(n1)N(CC(C)C)C(=O)CC2 (configuration not stated) | 1.6%
23 | Cn1cc(C(=O)N2CCCC(c3ccncc3)C2)cn1 (configuration not stated) | -13%

Row | SMILES | cytotoxicity at 10 µM
24 | Cc1nc(CN(Cc2ccccc2F)C2CCC2)no1 | 6.95%
25 | COc1ccc2nc(C3CC3)cc(C(=O)NCCc3nnc[nH]3)c2c1 | 0.867%
26 | CN1CCCN(S(=O)(=O)c2cn(C)cn2)c2cc(Cl)ccc21 | 2.14%
27 | COc1c(C)cnc(CN2CCn3c(nnc3C(C)C)C2)c1C | 5.56%
28 | CCCNc1nc(CS(=O)(=O)c2ccccc2)cs1 | 0.939%
29 | Cc1nccn1-c1cc(CNS(=O)(=O)N2CCCC(C)C2)ccn1 (configuration not stated) | -2.42%
30 | CC(O)CN1CCC(CNCCOCC(F)(F)F)CC1 (configuration not stated) | 4.91%
31 | CN(C)Cc1nc(C(C)(C)NC(=O)c2cccc3ccccc23)no1 | -1.8%
32 | CN(CC(=O)NC(N)=O)CC1(c2ccc(Br)cc2)CC1 | 0.913%
33 | CN(CC(O)C(F)(F)F)C(=O)Nc1cccc(N2CCCC2)c1 (configuration not stated) | 5.48%
34 | CCS(=O)(=O)N1Cc2ccccc2CC1C(=O)OCc1c(C)noc1C (configuration not stated) | -9.26%
35 | CCc1ccc(-c2noc(Cn3nc(C(N)=O)ccc3=O)n2)cc1 | -4.22%
36 | CN1CCOC(CNC(=O)C2(c3cccc(C(F)(F)F)c3)CCCC2)C1 (configuration not stated) | -4.22%
37 | COc1cc(OC)cc(N2CCC(NCc3ccsc3)C2=O)c1 (configuration not stated) | 0.347%
38 | CC(=O)c1c(C)cc(C)c(Cn2ccnc2S(C)(=O)=O)c1C | -0.657%
39 | Cc1ccnc(N2CCCC(c3noc(C(C)C)n3)C2)n1 (configuration not stated) | 21.9%
40 | Cc1ccccc1CN(Cc1ccccn1)C(=O)CNS(C)(=O)=O | 1.48%
41 | CCC(C)(NCC(=O)NC(=O)NC)c1nccs1 (configuration not stated) | 7.77%
42 | O=C(NCc1ccccc1CN1CCCC1)Nc1nncs1 | 6.13%
43 | CC(Cn1ccnc1)NS(=O)(=O)c1ccc(C#N)c(Cl)c1 (configuration not stated) | -9.97%
44 | COc1ccccc1NC(=O)Cc1c(C)nc2c(c1C)c(=O)[nH]n2C | -1.68%
45 | OC(CNc1cncc(OCc2ccccc2)n1)c1ccco1 (configuration not stated) | -1.53%
46 | CCN1CCC(NC(=O)CN2CCCCC2Cn2cccn2)CC1 (configuration not stated) | -2.71%

Row | SMILES | cytotoxicity at 10 µM
47 | c1cc(CNCc2ccnc(N3CCCC3)c2)c2c(c1)OCO2 | 3.21%
48 | COc1cccc(CN(C)C(=O)CCC(=O)c2ccccc2)c1OC | -3.62%
49 | CCOc1ccc(NC(=O)N2CCOC(C(N)=O)C2)cc1Cl (configuration not stated) | -140%
50 | Cc1ccc(C(=O)N(C)Cc2nccn2CC(F)(F)F)cn1 | 2.52%
51 | CCc1ncc2c(n1)CN(C(C(N)=O)c1ccccc1)CC2 (configuration not stated) | -2.35%
52 | COCCN(Cc1cccc(C#N)c1)Cc1nnsc1Cl | 7.96%
53 | CCCc1nn(C2CCCN(C(C)C)C2=O)c(=O)o1 (configuration not stated) | -6.11%
54 | CCn1c(CN(C)C(=O)c2ccc(N(C)C)nc2)nc2ccccc21 | 0.0894%
55 | O=C(CNc1ccc(F)cc1OCC(F)(F)F)NCc1ccco1 | 7.35%
56 | CCn1nc(C(=O)N2CCCC2c2noc(C)n2)ccc1=O (configuration not stated) | 4.99%
57 | Cc1nc(C(NC(=O)CC(F)(F)F)c2ccc(Cl)cc2)no1 (configuration not stated) | 9.83%
58 | O=C(NS(=O)(=O)c1cnn(-c2ccccc2F)c1)c1ccoc1 | -5.2%
59 | Cc1ccc(NCc2cccc3cn[nH]c23)cc1OC1CCOC1 (configuration not stated) | 1.44%
60 | Cn1ccnc1CCNC(=O)C1CCCN(Cc2cccc(F)c2)C1 (configuration not stated) | -6.87%
61 | Cc1nn(C)c(C)c1CC(C)NC(=O)NCc1ccn(C(C)C)n1 (configuration not stated) | -1.54%
62 | COC(=O)C1CCCN1C(=O)c1ccc(-n2nc(C)cc2C)cc1 (configuration not stated) | -10.5%
63 | CC1C(=O)NCCN1CCOc1ccc(C#N)cc1 (configuration not stated) | 2.29%
64 | O=C(Nc1ccc(-c2nnc[nH]2)cc1)C1CCN1Cc1ccccc1 (configuration not stated) | 9.73%
65 | CC(C)C(C(=O)N1CCN(Cc2ccncc2)CC1)n1cncn1 (configuration not stated) | -13%
66 | Cc1nc2cc(O)nn2c(C)c1CCC(=O)N(C)Cc1cscn1 | -2.64%
67 | CCN1CC2(CC1=O)CN(C(C)=O)CCN(C(=O)NC(C)C)C2 (configuration not stated) | 8.95%
68 | O=C(O)c1cccc(N2C[C@H](NC(=O)C3CCOCC3)[C@@H](C3CC3)C2)n1 | -4.31%
69 | CCNC(=O)[C@@H]1C[C@@H](NC(=O)c2ccsc2)CN1CCCSC | -117%

Row | SMILES | cytotoxicity at 10 µM
70 | O=C(CN1CCc2ccccc2C1)NCc1cc2n(n1)CCCNC2 | 2.22%
71 | COCCN(Cc1cccc(O)c1)Cc1ccccc1F | 4.73%
72 | Cc1nnc(CN2CCN(C)C3(CCC(=O)N(CCO)CC3)C2)s1 (configuration not stated) | -14.9%
73 | O=C1N(CCCc2ccccc2)CCCC12CCN(C(CO)CO)C2 (configuration not stated) | -4.14%
74 | O=C(C1CCC1)N1CCCn2nc(CNc3ncccn3)cc2C1 | -123%
75 | CC(C)CN(Cc1ccc(O)c(C(=O)O)c1)Cc1cnn(C)c1 | -3.86%
76 | Nc1ccnc(N2CCC(c3nccn3CC3CC3)CC2)n1 | -0.0638%
77 | CCC(=O)N1CCC(c2nnc(Cn3cccn3)n2C2CC2)CC1 | -12.6%
78 | O=C(O)C(c1ccc2c(c1)OCO2)N1CCC(C(=O)N2CCCC2)CC1 (configuration not stated) | 4.22%
79 | C[C@@H]1CN(C(=O)c2ccc(C#N)nc2)CC[C@@]1(O)C1CCOCC1 | -11.5%
80 | CSCCCN1CC[C@@H](NC(=O)c2cnccn2)[C@H](O)C1 | -14.6%
81 | CC(NC(=O)NCCCn1cncn1)c1ccc(C(F)(F)F)cc1 (configuration not stated) | -7.1%
82 | Cc1nc(C2CCCN2C(=O)c2ccc(N(C)C)nn2)no1 (configuration not stated) | -12.9%
83 | Cc1cc(C)n(CC2CCCN2CCCc2nc3ccccc3o2)n1 (configuration not stated) | -10.9%
84 | COc1ccc(OCCNC(=O)N2CCS(=O)(=O)CC2)cc1 | -6.95%
85 | Cc1ccc(NC2CCN(C(=O)c3cncnc3C)CC2)nn1 | -3.04%
86 | COc1c(CNC(c2cccc(F)c2)c2nccn2C)c(C)nn1C (configuration not stated) | -9.19%
87 | O=C(CCc1nnc(-c2ccccc2)o1)N1CCN(CC2CC2)CC1 | -13.7%
88 | CCc1nc(C2CCCN2C(=O)c2csc(NC(C)=O)n2)no1 (configuration not stated) | -5.12%
89 | OCc1ccccc1CNCC1CNc2ccnn2C1 (configuration not stated) | -11.9%
90 | O=C(NCCCn1nc2ccccn2c1=O)Nc1ccc(F)cc1F | -7.43%
91 | O=C(c1cc2cc(F)ccc2[nH]1)N1CCC(Nc2ccc(F)cc2)CC1 | -7.36%
92 | COc1ccc(CNC(=O)NCc2c(C)cc(C)[nH]c2=O)cc1 | -3.22%

Row | SMILES | cytotoxicity at 10 µM
93 | COCC(c1cccc(C(F)(F)F)c1)N(C)C(=O)c1cc(C)no1 (configuration not stated) | 0.0161%
94 | Cc1noc(C)c1CN1CCN(Cc2nccn2C)CC1 | -4.93%
95 | CC(C)c1nnc(NC(=O)NCc2ccnc(N(C)C)c2)s1 | 7.29%
96 | Cn1ccnc1N1CCN(C(=O)Cc2ccc(Cl)cc2)CC1 | 5.73%
97 | Cc1ccc(CN(CCCn2ccnc2)Cc2cnc(N(C)C)nc2)s1 | -12.6%
98 | CNC(=O)CN1CCOCC2(CCCN(Cc3ccsc3)C2)C1 (configuration not stated) | 2.61%
99 | Cn1cc(CN2CCc3c(CNC(=O)C4CC4)cncc3C2)cn1 | -5.43%
100 | O=C(N[C@@H]1CN(Cc2cccs2)[C@@H]2CCCO[C@@H]21)c1cscn1 | -4.6%
101 | COc1cc(C(=O)N2CC3(CCNCC3)c3cc(Cl)ccc32)ccn1 | 52.8%
102 | COCc1nn(C)c2c1CCN(Cc1cnn(C)c1)C2 | -4.37%
103 | Cc1nc(-c2ccnc(N3CCNCC3)n2)no1 | 2.63%
104 | CC(C)CN1CCC2(C=C(C(=O)N3CCCC3)c3ccccc32)CC1 | -3.12%
105 | COCC1CN(S(=O)(=O)N(C)C)Cc2cnn(CC3CCCC3)c21 (configuration not stated) | 12.4%
106 | c1ncn(Cc2cn3c(n2)CN(CC2CCCC2)CC3)n1 | -127%
107 | CC(C)OCc1nn(C)c2c1CCN(Cc1ccco1)C2 | -115%
108 | CN(C)[C@@H]1CCN(C(=O)Cc2cccs2)[C@H]1Cc1cnn(C)c1 | -72.2%
109 | COc1ccccc1CN1CC[C@H]2C[C@@H](C(=O)N3CCCC3)O[C@H]2C1 | 7.28%
110 | COc1cc(C2CC(=O)c3c(O)cc(O)cc3O2)ccc1O (configuration not stated) | -0.537%
111 | CNC1CCC2(CC1)CNC(=O)c1cc(C)ccc1O2 (configuration not stated) | -9.28%
112 | Cc1ccccc1CNC(=O)N1C[C@@H]2C[C@H](C(=O)N3CCCC3)[C@H](C1)O2 | 5.68%
